Test results published in ChEMBL document CHEMBL1126899, “Nonpeptide angiotensin II antagonists derived from 1H-pyrazole-5-carboxylates and 4-aryl-1H-imidazole-5-carboxylates” (J Med Chem, 1993).

Tests used:
[1] = biological target: T1, Type-1 angiotensin II receptor (Oryctolagus cuniculus, UniProt P34976); assay: Evaluation of Angiotensin II antagonistic activity by displacement of [125I]-Sar Ile-AII at the rabbit aorta Angiotensin II receptor, type 1; type: tissue-based
T1 sequence (P34976 whole entry): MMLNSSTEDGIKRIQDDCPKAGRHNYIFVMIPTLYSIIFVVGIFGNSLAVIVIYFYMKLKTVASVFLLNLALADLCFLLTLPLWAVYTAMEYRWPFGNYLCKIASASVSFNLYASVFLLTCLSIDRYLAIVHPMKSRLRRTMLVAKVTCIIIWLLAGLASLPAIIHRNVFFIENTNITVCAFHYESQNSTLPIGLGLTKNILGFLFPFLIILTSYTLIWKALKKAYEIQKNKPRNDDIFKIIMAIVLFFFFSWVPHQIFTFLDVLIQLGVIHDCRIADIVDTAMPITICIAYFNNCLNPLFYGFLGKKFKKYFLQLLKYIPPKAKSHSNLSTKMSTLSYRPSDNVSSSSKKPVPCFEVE
Outline: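 Rabbit aorta membranes, run without BSA. Competition against [¹²⁵I]Sar¹Ile⁸-AII, in duplicate tubes. Some values are means of two or more separate assays. Standard error is estimated at <30% of the mean.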

Rattus norvegicus [2] = assay: Time to produce onset of action for inhibition of Angiotensin II pressor response in conscious, normotensive rats at 0.1 mg/kg iv; type: functional
Outline: (§1)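 Conscious male Sprague-Dawley rats (300–400 g), instrumented for iv dosing and arterial pressure. A single iv or po bolus of compound (PEG 400 for some oral doses), then repeated AII challenges at 0.1 μg/kg iv. […] Averaged from at least two rats unless noted.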

Rattus norvegicus [3] = assay: Time to produce onset of action for inhibition of Angiotensin II pressor response in conscious, normotensive rats at 1 mg/kg po; type: functional; outline: as §1
Rattus norvegicus [4] = assay: Peak percent inhibition of Angiotensin II pressor response in conscious, normotensive rats at 0.1 mg/kg iv; type: functional
Outline: (§2)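 Male Sprague-Dawley rats (300–400 g), conscious, catheterized for iv dosing and for arterial pressure and heart rate. Compound given iv or po; PEG 400 vehicle in some oral cases. AII 0.1 μg/kg iv boluses at set intervals afterward. % inhibition of the MAP rise was calculated at each time point, and the peak was taken. Averaged from at least two rats unless noted.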

Rattus norvegicus [5] = assay: Peak percent inhibition of Angiotensin II pressor response in conscious, normotensive rats at 1 mg/kg po; type: functional; outline: as §2
Rattus norvegicus [6] = assay: Time to produce onset of action for inhibition of pressor response in conscious, normotensive rats at 0.1 mg/kg iv (no. of animals treated); type: functional; outline: as §1
Rattus norvegicus [7] = assay: Peak percent inhibition of Angiotensin II pressor response in conscious, normotensive rats at 0.3 mg/kg po(no. of animals treated); type: functional; outline: as §2
Rattus norvegicus [8] = assay: Peak percent inhibition of Angiotensin II pressor response in conscious, normotensive rats at 0.1 mg/kg iv (no. of animals treated); type: functional; outline: as §2
Rattus norvegicus [9] = assay: Time to produce onset of action for inhibition of pressor response in conscious, normotensive rats at 0.3 mg/kg po (no. of animals treated); type: functional; outline: as §1
Rattus norvegicus [10] = assay: Peak percent inhibition of Angiotensin II pressor response in conscious, normotensive rats at 0.3 mg/kg iv; type: functional; outline: as §2
Rattus norvegicus [11] = assay: Time to produce onset of action for inhibition of Angiotensin II pressor response in conscious, normotensive rats at 0.3 mg/kg iv; type: functional; outline: as §1
Rattus norvegicus [12] = assay: Peak percent inhibition of Angiotensin II pressor response in conscious, normotensive rats at 1 mg/kg iv; type: functional; outline: as §2
Rattus norvegicus [13] = assay: Time to produce onset of action for inhibition of Angiotensin II pressor response in conscious, normotensive rats at 1 mg/kg iv; type: functional; outline: as §1
Rattus norvegicus [14] = assay: Time to produce onset of action for inhibition of Angiotensin II pressor response in conscious, normotensive rats at 0.3 mg/kg po; type: functional; outline: as §1
Rattus norvegicus [15] = assay: Peak percent inhibition of Angiotensin II pressor response in conscious, normotensive rats at 0.3 mg/kg po; type: functional; outline: as §2
Rattus norvegicus [16] = assay: Time to produce onset of action for inhibition of pressor response in conscious, normotensive rats at 1 mg/kg iv (no. of animals treated); type: functional; outline: as §1
Rattus norvegicus [17] = assay: Peak percent inhibition of Angiotensin II pressor response in conscious, normotensive rats at 1 mg/kg iv (no. of animals treated); type: functional; outline: as §2

IC50 [1]	SMILES	other results
3.2 nM	CCCCc1nn(-c2cc(Cl)ccc2Cl)c(C(=O)O)c1Cc1ccc(-c2ccccc2-c2nnn[nH]2)cc1	–
9.5 nM	CCCCc1nn(-c2ccccc2[N+](=O)[O-])c(C(=O)OCC)c1Cc1ccc(-c2ccccc2-c2nnn[nH]2)cc1	–
> 100 nM	CCCCc1nn(Cc2ccccc2)c(C(=O)OCC)c1Cc1ccc(-c2ccccc2-c2nnn[nH]2)cc1	–
56 nM	CCCc1nn(-c2ccccc2C(F)(F)F)c(C(=O)OCC)c1Cc1ccc(-c2ccccc2-c2nnn[nH]2)cc1	–
23 nM	CCCCc1nn(-c2ccccc2-c2ccccc2)c(C(=O)OCC)c1Cc1ccc(-c2ccccc2-c2nn[nH]n2)cc1	–
0.8 nM	CCCCc1nn(-c2ccc(OC)cc2)c(C(=O)O)c1Cc1ccc(-c2ccccc2-c2nn[nH]n2)cc1	–
0.46 nM	CCCCc1nn(-c2ccccc2C)c(C(=O)O)c1Cc1ccc(-c2ccccc2-c2nn[nH]n2)cc1	–
0.35 nM	CCCCc1nn(-c2ccccc2Cl)c(C(=O)O)c1Cc1ccc(-c2ccccc2-c2nn[nH]n2)cc1	Duration (Rattus norvegicus [3]): >3 h; inhibition in vivo at 0.3 mg/kg (Rattus norvegicus [10]): 73%; Duration (Rattus norvegicus [11]): ~3.8 h; inhibition in vivo at 1 mg/kg (Rattus norvegicus [12]): 93%; inhibition in vivo at 1 mg/kg (Rattus norvegicus [5]): 64%; Duration (Rattus norvegicus [13]): >6 h
81 nM	CCCCc1nn(-c2ccccc2)c(C(=O)OCC)c1Cc1ccc(-c2ccccc2-c2nnn[nH]2)cc1	–
76 nM	CCOC(=O)c1c(Cc2ccc(-c3ccccc3-c3nnn[nH]3)cc2)c(CC2CC2)nn1-c1c(Cl)cccc1Cl	–
0.24 nM	CCCCc1nn(-c2ccccc2C(F)(F)F)c(C(=O)O)c1Cc1ccc(-c2ccccc2-c2nn[nH]n2)cc1	Duration (Rattus norvegicus [2]): 3.5 h; inhibition in vivo at 1 mg/kg (Rattus norvegicus [12]): 100%; inhibition in vivo at 0.1 mg/kg (Rattus norvegicus [4]): 57%; Duration (Rattus norvegicus [13]): 5.3 h
13 nM	CCCCc1nn(-c2ccccc2C)c(C(=O)OCC)c1Cc1ccc(-c2ccccc2-c2nn[nH]n2)cc1	–
0.52 nM	CCCCc1nn(CC(F)(F)F)c(C(=O)O)c1Cc1ccc(-c2ccccc2-c2nn[nH]n2)cc1	–
1.7 nM	CCCCc1nn(-c2ccccn2)c(C(=O)O)c1Cc1ccc(-c2ccccc2-c2nn[nH]n2)cc1	–
0.77 nM	CCCCc1nn(-c2cccc(Cl)c2Cl)c(C(=O)O)c1Cc1ccc(-c2ccccc2-c2nnn[nH]2)cc1	–
105 nM	CCCCc1nn(-c2cc(Cl)ccc2Cl)c(C(=O)OCC)c1Cc1ccc(-c2ccccc2-c2nn[nH]n2)cc1	–
1.1 nM	CCCc1nc(C(F)(F)C(F)(F)F)c(C(=O)O)n1Cc1ccc(-c2ccccc2-c2nnn[nH]2)cc1	–
130 nM	CCCCc1n[nH]c(C(=O)OCC)c1Cc1ccc(-c2ccccc2-c2nn[nH]n2)cc1	inhibition in vivo at 1 mg/kg (Rattus norvegicus [12]): 80%; Duration (Rattus norvegicus [13]): >5 h
22 nM	CCCc1nn(Cc2ccccc2)c(C(=O)OCC)c1Cc1ccc(-c2ccccc2-c2nn[nH]n2)cc1	–
1.3 nM	CCCCc1nn(-c2ccc(Cl)cc2)c(C(=O)O)c1Cc1ccc(-c2ccccc2-c2nn[nH]n2)cc1	–
160 nM	CCCc1[nH]nc(C(=O)OCC)c1Cc1ccc(-c2ccccc2-c2nnn[nH]2)cc1	–
0.5 nM	CCCCc1nn(-c2c(Cl)cc(Cl)cc2Cl)c(C(=O)O)c1Cc1ccc(-c2ccccc2-c2nnn[nH]2)cc1	–
21 nM	CCCCc1nn(-c2ccccc2C(F)(F)F)c(C(=O)OCC)c1Cc1ccc(-c2ccccc2-c2nnn[nH]2)cc1	–
0.2 nM	CCCCc1nn(Cc2ccccc2)c(C(=O)O)c1Cc1ccc(-c2ccccc2-c2nn[nH]n2)cc1	Duration (Rattus norvegicus [2]): >5 h; Duration (Rattus norvegicus [14]): >3 h; Duration (Rattus norvegicus [3]): >24 h; inhibition in vivo at 0.3 mg/kg (Rattus norvegicus [7]): 75%; inhibition in vivo at 0.1 mg/kg (Rattus norvegicus [4]): 68%; inhibition in vivo at 1 mg/kg (Rattus norvegicus [5]): 100%
0.24 nM	CCCCc1nn(CCc2ccccc2)c(C(=O)O)c1Cc1ccc(-c2ccccc2-c2nn[nH]n2)cc1	inhibition in vivo at 1 mg/kg (Rattus norvegicus [12]): 95%; Duration (Rattus norvegicus [13]): >24 h

More lines, now with the values behind:

SMILES	IC50 [1]	other results
CCCCc1nn(-c2ccccc2[N+](=O)[O-])c(C(=O)O)c1Cc1ccc(-c2ccccc2-c2nnn[nH]2)cc1	1.7 nM	–
CCCCc1nn(-c2c(Cl)cccc2Cl)c(C(=O)O)c1Cc1ccc(-c2ccccc2-c2nn[nH]n2)cc1	0.18 nM	Duration (Rattus norvegicus [2]): >4.5 h; Duration (Rattus norvegicus [3]): >4.5 h; inhibition in vivo at 0.1 mg/kg (Rattus norvegicus [4]): 80%; inhibition in vivo at 1 mg/kg (Rattus norvegicus [5]): 79%
CCCCc1nn(CC)c(C(=O)O)c1Cc1ccc(-c2ccccc2-c2nn[nH]n2)cc1	2.7 nM	–
CCCc1nn(CC(F)(F)F)c(C(=O)OCC)c1Cc1ccc(-c2ccccc2-c2nnn[nH]2)cc1	76 nM	–
CCCCc1nn(-c2ccccc2-c2ccccc2)c(C(=O)O)c1Cc1ccc(-c2ccccc2-c2nnn[nH]2)cc1	0.64 nM	–
CCCCc1nn(-c2ccc(Cl)cc2)c(C(=O)OCC)c1Cc1ccc(-c2ccccc2-c2nn[nH]n2)cc1	100 nM	–
CCCCc1nc(-c2ccccc2Cl)c(C(=O)O)n1Cc1ccc(-c2ccccc2-c2nn[nH]n2)cc1	0.55 nM	Duration (Rattus norvegicus [6]): >6 h; inhibition in vivo at 0.3 mg/kg (Rattus norvegicus [7]): 50%; inhibition in vivo at 0.1 mg/kg (Rattus norvegicus [8]): 88%; Duration (Rattus norvegicus [9]): 0.4 h
CCCCc1nn(-c2c(Cl)cccc2Cl)c(C(=O)OCC)c1Cc1ccc(-c2ccccc2-c2nnn[nH]2)cc1	8 nM	–
CCCCc1nn(-c2cccc(Cl)c2Cl)c(C(=O)OCC)c1Cc1ccc(-c2ccccc2-c2nnn[nH]2)cc1	90 nM	–
CCCCc1nn(-c2ccc(Cl)cc2Cl)c(C(=O)O)c1Cc1ccc(-c2ccccc2-c2nn[nH]n2)cc1	0.6 nM	–
O=C(O)c1c(Cc2ccc(-c3ccccc3-c3nn[nH]n3)cc2)c(CC2CC2)nn1-c1c(Cl)cccc1Cl	3.7 nM	–
CCCCc1nn(-c2cccc(Cl)c2)c(C(=O)OCC)c1Cc1ccc(-c2ccccc2-c2nn[nH]n2)cc1	55 nM	–
CCCCc1nn(CC(F)(F)F)c(C(=O)OCC)c1Cc1ccc(-c2ccccc2-c2nn[nH]n2)cc1	30 nM	–
CCCc1nn(-c2ccccc2C(F)(F)F)c(C(=O)O)c1Cc1ccc(-c2ccccc2-c2nn[nH]n2)cc1	0.67 nM	Duration (Rattus norvegicus [14]): >3.5 h; Duration (Rattus norvegicus [3]): >3.5 h; inhibition in vivo at 0.3 mg/kg (Rattus norvegicus [10]): 77%; inhibition in vivo at 0.3 mg/kg (Rattus norvegicus [15]): 57%; Duration (Rattus norvegicus [11]): ~4 h; inhibition in vivo at 1 mg/kg (Rattus norvegicus [12]): 100%; inhibition in vivo at 1 mg/kg (Rattus norvegicus [5]): 71%; Duration (Rattus norvegicus [13]): >6 h
CCCCc1nn(-c2ccccn2)c(C(=O)OCC)c1Cc1ccc(-c2ccccc2-c2nnn[nH]2)cc1	18 nM	–
CCCCc1nn(-c2ccc(OC)cc2)c(C(=O)OCC)c1Cc1ccc(-c2ccccc2-c2nnn[nH]2)cc1	20 nM	–
CCCCc1nn(-c2ccccc2Cl)c(C(=O)OCC)c1Cc1ccc(-c2ccccc2-c2nn[nH]n2)cc1	13 nM	Duration (Rattus norvegicus [3]): >2.5 h; inhibition in vivo at 1 mg/kg (Rattus norvegicus [12]): 43%; inhibition in vivo at 1 mg/kg (Rattus norvegicus [5]): 50%
CCCCc1nn(-c2ccc(OC)cc2[N+](=O)[O-])c(C(=O)O)c1Cc1ccc(-c2ccccc2-c2nnn[nH]2)cc1	2.5 nM	–
CCCCc1nn(-c2ccc(Cl)cc2Cl)c(C(=O)OCC)c1Cc1ccc(-c2ccccc2-c2nnn[nH]2)cc1	6.7 nM	–
CCCCc1nc(-c2ccccc2)c(C(=O)OCC)n1Cc1ccc(-c2ccccc2-c2nn[nH]n2)cc1	41 nM	–
CCCCc1nn(-c2cccc(Cl)c2)c(C(=O)O)c1Cc1ccc(-c2ccccc2-c2nn[nH]n2)cc1	2.3 nM	–
CCCc1nn(-c2c(Cl)cccc2Cl)c(C(=O)O)c1Cc1ccc(-c2ccccc2-c2nn[nH]n2)cc1	0.69 nM	Duration (Rattus norvegicus [2]): 5.4 h; Duration (Rattus norvegicus [14]): >3 h; Duration (Rattus norvegicus [3]): >23 h; inhibition in vivo at 0.3 mg/kg (Rattus norvegicus [15]): 56%; inhibition in vivo at 1 mg/kg (Rattus norvegicus [12]): 100%; inhibition in vivo at 0.1 mg/kg (Rattus norvegicus [4]): 60%; inhibition in vivo at 1 mg/kg (Rattus norvegicus [5]): 87%; Duration (Rattus norvegicus [13]): >6 h
CCCc1nn(-c2c(Cl)cccc2Cl)c(C(=O)OCC)c1Cc1ccc(-c2ccccc2-c2nn[nH]n2)cc1	20 nM	–
CCCCc1nn(-c2c(Cl)cc(Cl)cc2Cl)c(C(=O)OCC)c1Cc1ccc(-c2ccccc2-c2nn[nH]n2)cc1	37 nM	–
CCCCc1n[nH]c(C(=O)O)c1Cc1ccc(-c2ccccc2-c2nn[nH]n2)cc1	2 nM	Duration (Rattus norvegicus [16]): >6 h; inhibition in vivo at 1 mg/kg (Rattus norvegicus [17]): 94%
